Experimental data: ChEMBL document CHEMBL1137629, “Antiproliferative effect of dihydroxyacetone on Trypanosoma brucei bloodstream forms: cell cycle progression, subcellular alterations, and cell death” (Antimicrob Agents Chemother, 2007)
Activity calls are given as the source filed them. The rule behind the calls is not given here.

Tests used:
[1] = tested on: Trypanosoma brucei; test: Trypanocidal activity against Trypanosoma brucei bloodstream form assessed as cell death at 1 mM after 40 mins by spectrophotometry; format: functional, organism-based
[2] = tested on: Trypanosoma brucei; test: Trypanocidal activity against Trypanosoma brucei bloodstream form at < 1 mM; format: functional, organism-based
[3] = tested on: Trypanosoma brucei; test: Trypanocidal activity against Trypanosoma brucei bloodstream form assessed as decrease in cell density after 24 hrs by spectrophotometry; format: functional, organism-based
How it was run: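 Proliferation measured in complete medium (33 mM glucose, 15% serum) with a range of DHA concentrations. Cell density followed over 24 h. Triplicate, SD.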

[4] = tested on: Trypanosoma brucei; test: Effect on morphological changes in Trypanosoma brucei bloodstream form assessed as presence of more than one flagellum after 24 hrs using DAPI staining by phase-contrast microscopy; format: functional, organism-based
How it was run: (§1)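 Bloodstream forms (MITat 1.2, EATRO 427) grown 24 h with or without DHA. Aliquots washed twice in PBS, resuspended, placed on slides and fixed with methanol. Stained 5 min with DAPI (0.1 μg/ml final), then washed. Phase-contrast and fluorescence images scored for nucleus/kinetoplast numbers (1N1K, 1N2K, 2N2K, 2N1K, abnormal). n = 4, Student's t test, SD.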

[5] = tested on: Trypanosoma brucei; test: Effect on morphological changes in Trypanosoma brucei bloodstream form assessed as increase in cell size after 24 hrs using DAPI staining by phase-contrast microscopy; format: functional, organism-based
[6] = tested on: Trypanosoma brucei; test: Effect on morphological changes in Trypanosoma brucei bloodstream form assessed as presence of more than one flagellum at 3 mM after 24 hrs by transmission electron microscopy; format: functional, organism-based
How it was run: (§2)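 Parasites exposed 24 h to 3 mM DHA. 10⁸ cells fixed 1 h at 4°C in 2% glutaraldehyde in 0.2 M sodium cacodylate with 0.12 M sucrose, held overnight in buffer, postfixed in 1.5% osmium tetroxide and stained with 0.5% uranyl acetate. Dehydrated in ethanol, cleared in propylene oxide, embedded in Agar 100. Sections stained with 5% uranyl acetate and 0.4% lead citrate for TEM. Rapamycin (5 μM) served as the autophagy positive control.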

[7] = tested on: Trypanosoma brucei; test: Effect on morphological changes in Trypanosoma brucei bloodstream form assessed as presence of myelin-like structures at 3 mM after 24 hrs by transmission electron microscopy; format: functional, organism-based; how it was run: as §2
[8] = tested on: Trypanosoma brucei; test: Effect on morphological changes in Trypanosoma brucei bloodstream form assessed as disorder of mitochondrion structure at 3 mM after 24 hrs by transmission electron microscopy; format: functional, organism-based; how it was run: as §2
[9] = tested on: Trypanosoma brucei; test: Effect on cell cycle of Trypanosoma brucei bloodstream form assessed as increase in cells with two nuclei and two kinetoplasts at 1 to 3 mM using DAPI staining by phase-contrast microscopy; format: functional, organism-based; how it was run: as §1
[10] = tested on: Trypanosoma brucei; test: Effect on cell cycle of Trypanosoma brucei bloodstream form assessed as induction of necrosis at 3 mM after 24 hrs using propidium iodide staining by FACS analysis; format: functional
How it was run: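 Bloodstream forms exposed 24 h at 37°C, 5% CO₂. Cells at 2 × 10⁶/ml incubated 10 min with propidium iodide (5 μg/ml), and uptake read by flow cytometry as a measure of membrane integrity. Digitonin (6 μM) served as the necrosis positive control.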

[11] = tested on: Trypanosoma brucei; test: Effect on cell cycle of Trypanosoma brucei bloodstream form assessed as induction of necrosis at 5 uM after 24 hrs using propidium iodide staining by FACS analysis; format: functional
[12] = tested on: Trypanosoma brucei; test: Cell cycle arrest in Trypanosoma brucei bloodstream form assessed as accumulation at G2/M phase at 2 mM after 24 hrs using propidium iodide staining by FACS analysis; format: functional
How it was run: (§3)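 T. brucei bloodstream forms (MITat 1.2, strain EATRO 427), axenic culture at 37°C, 5% CO₂. Treated 24 h. At least 5 × 10⁵ cells washed in PBS, lysed hypotonically 30 min at room temperature in 10 mM phosphate buffer pH 7.4 with 6 μM digitonin. Nuclei stained with propidium iodide (10 μg/ml final) and analysed by flow cytometry for G₁/S/G₂ distribution and degraded DNA.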

[13] = tested on: Trypanosoma brucei; test: Cell cycle arrest in Trypanosoma brucei bloodstream form assessed as accumulation at G2 phase at 2 mM after 24 hrs using propidium iodide staining by FACS analysis; format: functional; how it was run: as §3
[14] = tested on: Trypanosoma brucei; test: Effect on cell cycle of Trypanosoma brucei bloodstream form assessed as DNA content at 4 mM after 24 hrs using propidium iodide staining by FACS analysis; format: functional; how it was run: as §3
[15] = tested on: Trypanosoma brucei; test: Effect on morphological changes in Trypanosoma brucei bloodstream form assessed as dilation of mitochondrial membrane at 3 mM after 24 hrs by transmission electron microscopy; format: functional, organism-based; how it was run: as §2
[16] = tested on: Trypanosoma brucei; test: Trypanocidal activity against Trypanosoma brucei bloodstream form assessed as induction of autophagy at 3 mM after 24 hrs by transmission electron microscopy; format: functional, organism-based; how it was run: as §2
[17] = tested on: Trypanosoma brucei; test: Induction of apoptosis-like programmed cell death in Trypanosoma brucei bloodstream form assessed as loss of mitochondrial-membrane potential at 2 mM after 24 hrs by TMRE staining; format: functional
How it was run: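 T. brucei MITat 1.2 (EATRO 427) bloodstream forms were grown axenically at 37°C, 5% CO₂ and exposed to DHA for 24 h. Cells at 10⁶/ml were stained with 25 nM TMRE in culture medium for 30 min at 37°C and read at once by flow cytometry. Depolarization control: valinomycin 100 nM. Lower fluorescence signifies lost membrane potential.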

[18] = tested on: Trypanosoma brucei; test: Induction of apoptosis-like programmed cell death in Trypanosoma brucei bloodstream form assessed as phosphatidylserine exposure in outer leaflet of plasma membrane at 2 mM after 24 hrs by V-Fluos staining staining; format: functional
How it was run: (§4)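 After 24 h DHA exposure of axenic bloodstream-form T. brucei MITat 1.2 (EATRO 427; 37°C, 5% CO₂), cells were washed in HEPES buffer (10 mM, pH 7.4, 140 mM NaCl, 5 mM CaCl₂). They were then stained with annexin V-Fluos for 15 min at 4°C and analysed by flow cytometry.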

[19] = tested on: Trypanosoma brucei; test: Induction of apoptosis-like programmed cell death in Trypanosoma brucei bloodstream form assessed as phosphatidylserine exposure in outer leaflet of plasma membrane at 3 mM after 24 hrs by V-Fluos staining staining; format: functional; how it was run: as §4
[20] = tested on: Trypanosoma brucei; test: Induction of apoptosis-like programmed cell death in Trypanosoma brucei bloodstream form assessed as phosphatidylserine exposure in outer leaflet of plasma membrane at 4 mM after 24 hrs by V-Fluos staining staining; format: functional; how it was run: as §4
[21] = tested on: Trypanosoma brucei; test: Induction of apoptosis-like programmed cell death in Trypanosoma brucei bloodstream form assessed as phosphatidylserine exposure in outer leaflet of plasma membrane at 5 uM after 24 hrs by V-Fluos staining staining; format: functional
[22] = tested on: Trypanosoma brucei; test: Induction of apoptosis-like programmed cell death in Trypanosoma brucei bloodstream form assessed as increase in intracellular reactive oxygen species production at 1 mM after 24 hrs by FACS analysis; format: functional
How it was run: (§5)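 Bloodstream-form T. brucei MITat 1.2 (VSG 221, strain EATRO 427) were grown axenically at 37°C, 5% CO₂ and exposed to DHA for 24 h. Control and treated cells were then loaded with 10 μM dichlorofluorescein diacetate for 1 h at 37°C. Intracellular fluorescence intensity was read by flow cytometry.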

[23] = tested on: Trypanosoma brucei; test: Induction of apoptosis-like programmed cell death in Trypanosoma brucei bloodstream form assessed as increase in intracellular reactive oxygen species production at 2 mM after 24 hrs by FACS analysis; format: functional; how it was run: as §5
[24] = tested on: Trypanosoma brucei; test: Induction of apoptosis-like programmed cell death in Trypanosoma brucei bloodstream form assessed as increase in intracellular reactive oxygen species production at 3 mM after 24 hrs by FACS analysis; format: functional; how it was run: as §5
[25] = tested on: Trypanosoma brucei; test: Induction of programmed cell death in Trypanosoma brucei bloodstream form assessed as death of total cell population at > 4 mM up to 24 hrs using propidium iodide staining by FACS analysis

SMILES: O=C(CO)CO [DIHYDROXYACETONE]
- Activity [1]: Active
- Activity [2]: Active
- Activity [3]: Dose-dependent effect
- Activity [4]: Dose-dependent effect
- Activity [5]: Dose-dependent effect
- Activity [6]: Active
- Activity [7]: Active
- Activity [8]: Active
- Activity [9]: Active
- Activity [10]: 9.9%
- Activity [11]: 4.5%
- Activity [12]: <=70%
- Activity [13]: 50%
- Activity [14]: 9.7%
- Activity [15]: Active
- Activity [16]: Active
- Activity [17]: 7.3%
- Activity [18]: 10.1%
- Activity [19]: 11.9%
- Activity [20]: 20%
- Activity [21]: 35.8%
- Activity [22]: 5.9%
- Activity [23]: 10.6%
- Activity [24]: 14.4%
- Activity [25]: Active
